The values that follow come from PubChem BioAssay AID602285 (Broad Institute, 2012).

Active and inactive are the calls of the source.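 The calls were made as follows: active = AC50 at or below twice the top valid dose for that sample, with falling signal; inconclusive = flat curve with inhibition of 30 to 70%, or poor fit; inactive = activity in the wrong direction, plus the rest.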

Scavenger receptor class B member 1 (Mus musculus), sequence (Q61009 whole entry, looked up): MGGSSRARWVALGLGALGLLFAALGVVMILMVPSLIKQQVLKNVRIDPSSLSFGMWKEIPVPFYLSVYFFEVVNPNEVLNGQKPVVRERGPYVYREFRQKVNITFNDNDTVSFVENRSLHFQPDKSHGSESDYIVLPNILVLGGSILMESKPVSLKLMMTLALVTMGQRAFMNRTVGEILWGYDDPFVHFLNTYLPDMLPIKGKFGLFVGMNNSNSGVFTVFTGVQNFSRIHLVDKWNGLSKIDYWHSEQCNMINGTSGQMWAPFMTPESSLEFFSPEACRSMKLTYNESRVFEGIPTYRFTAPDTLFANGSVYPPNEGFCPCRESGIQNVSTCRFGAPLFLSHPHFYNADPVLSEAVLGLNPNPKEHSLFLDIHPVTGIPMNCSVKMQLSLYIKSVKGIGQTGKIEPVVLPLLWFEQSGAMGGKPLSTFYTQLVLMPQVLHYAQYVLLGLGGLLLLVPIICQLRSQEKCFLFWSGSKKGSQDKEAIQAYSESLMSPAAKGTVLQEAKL

The target of one test is Scavenger receptor class B member 1 (Mus musculus) (UniProt Q61009). Description: inhibitors of HDL uptake via mouse SR-BI, dose response, ldlA[mSR-BI] CHO cells, fluorescence plate reader, dry powder, set 8 (AID 602285). The following applies: DiI-HDL uptake fluorescence, 3 h. Put shortly: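 Test system: CHO ldlA cells overexpressing mouse SR-BI | Compound dosing: Pin-transferred compounds, dose series | Technique: Washed-cell DiI fluorescence, ex 550/em 595 nm | Schedule: Overnight cell plating, then 3 h compound and DiI-HDL exposure at 37 °C | Probe or stimulus: DiI-labelled HDL, 10 µg protein/mL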
As for `C[C@@H]1CN([C@H](C)CO)C(=O)c2cc(N(C)C)ccc2O[C@H]1CN(C)S(=O)(=O)c1ccc(Cl)cc1`, the AC50 is 628 nM. On to `C[C@@H]1CN([C@@H](C)CO)C(=O)c2cc(NC(=O)Cc3cn(C)c4ccccc34)ccc2O[C@H]1CN(C)S(=O)(=O)c1ccc(Cl)cc1`, for which the AC50 is 912 nM.

Regarding `C[C@H]1CN([C@@H](C)CO)C(=O)c2cc(NC(=O)Cc3cn(C)c4ccccc34)ccc2O[C@H]1CN(C)S(=O)(=O)c1ccc(Cl)cc1`, the AC50 is 12300 nM. The same measure, in the same setting: for `COCC(=O)N1CCc2cc(-c3csc(NC(=O)c4cc(OC)cc(OC)c4)n3)ccc21` the value was < 15 nM. As to `C[C@H](CO)N1C[C@H](C)[C@@H](CN(C)S(=O)(=O)c2ccc(Cl)cc2)Oc2ccc(NC(=O)Cc3cn(C)c4ccccc34)cc2C1=O`, the AC50 is 8910 nM.

For the compound `Cc1noc(C)c1S(=O)(=O)Nc1ccc2c(c1)C(=O)N([C@H](C)CO)C[C@@H](C)[C@H](CN(C)S(=O)(=O)c1ccc(Cl)cc1)O2`, the AC50 is 297 nM. As to `C[C@@H]1CN([C@H](C)CO)C(=O)c2cc(NS(=O)(=O)c3cccs3)ccc2O[C@H]1CN(C)S(=O)(=O)c1ccc(Cl)cc1`, the AC50 was 3770 nM. Consider `COc1ccc(CN(C)C[C@@H]2Oc3ccc(NC(=O)Cc4cn(C)c5ccccc45)cc3C(=O)N([C@H](C)CO)C[C@H]2C)cc1`, for which the AC50 was 2550 nM. On to `C[C@@H]1CN([C@H](C)CO)C(=O)c2cc(NC(=O)Cn3cnnn3)ccc2O[C@H]1CN(C)S(=O)(=O)c1ccc(Cl)cc1`, for which the AC50 was 10300 nM. On the same count and under the same terms, for `C[C@@H]1CN([C@H](C)CO)C(=O)c2cc(NC(=O)Cc3cn(C)c4ccccc34)ccc2O[C@H]1CN(C)Cc1ccc(C(=O)O)cc1` the value was 11800 nM; for `C[C@@H]1CN([C@H](C)CO)C(=O)c2cc(NC(=O)Cc3cn(C)c4ccccc34)ccc2O[C@H]1CN(C)Cc1ccncc1`, 1300 nM; for `C[C@@H]1CN([C@H](C)CO)C(=O)c2cc(NS(=O)(=O)c3ccc(F)cc3)ccc2O[C@H]1CN(C)S(=O)(=O)c1ccc(Cl)cc1`, 13700 nM. In the case of `C[C@@H]1CN([C@H](C)CO)C(=O)c2cc(NC(=O)Cc3cn(C)c4ccccc34)ccc2O[C@H]1CN(C)S(=O)(=O)c1ccccc1`, the AC50 is 215 nM. For `C[C@@H]1CN([C@H](C)CO)C(=O)c2cc(NC(=O)Cc3cn(C)c4ccccc34)ccc2O[C@H]1CN(C)C(=O)Nc1ccc(F)cc1`, the AC50 is 1560 nM. `C[C@@H]1CN([C@H](C)CO)C(=O)c2cc(NC(=O)c3ccncc3)ccc2O[C@H]1CN(C)S(=O)(=O)c1ccc(Cl)cc1`: the AC50 is 593 nM. Regarding `C[C@@H]1CN([C@H](C)CO)C(=O)c2cc(NC(=O)NC3CCCCC3)ccc2O[C@H]1CN(C)S(=O)(=O)c1ccc(Cl)cc1`, the AC50 is 354 nM. Same read-out and setting: the same measure for `O=C(C[C@@H]1CC[C@@H](NC(=O)CC2CC2)[C@H](CO)O1)NCc1ccc(Cl)cc1`: > 70000 nM (inactive); for `Cc1noc(C)c1NC(=O)N(C)C[C@H]1Oc2cc(C#CCC3CCCC3)ccc2S(=O)(=O)N([C@H](C)CO)C[C@@H]1C`: 94 nM. `O=C(C[C@H]1CC[C@H](NC(=O)CC2CC2)[C@@H](CO)O1)NCc1ccc(Cl)cc1`: the AC50 was > 70000 nM (inactive).

The same test, now with this note: DiI-HDL uptake fluorescence, 3 h, at 35 µM (top of the series).
As for `C[C@@H]1CN([C@H](C)CO)C(=O)c2cc(NC(=O)Nc3ccc(C(F)(F)F)cc3)ccc2O[C@H]1CN(C)S(=O)(=O)c1ccc(Cl)cc1`, the “activity change, negative = inhibition” value is “inactive”. Same read-out and setting: the same measure for `C[C@@H]1CN([C@H](C)CN(C)C)C(=O)c2cc(NC(=O)Cc3cn(C)c4ccccc34)ccc2O[C@H]1CN(C)S(=O)(=O)c1ccc(Cl)cc1`: “inactive”. With `Cc1ccccc1-c1ccc2c(c1)O[C@H](CN(C)C(=O)Nc1ccc(F)cc1)[C@H](C)CN([C@H](C)CO)S2(=O)=O`, the “activity change, negative = inhibition” value was “inactive”. As for `C[C@@H]1CN([C@@H](C)CO)C(=O)Cc2cc(NS(=O)(=O)c3cn(C)cn3)ccc2O[C@@H]1CN(C)Cc1ccc(Cl)c(Cl)c1`, the “activity change, negative = inhibition” value was “inactive”. In the case of `C[C@H](CO)N1C[C@H](C)[C@H](CN(C)S(=O)(=O)c2ccc(Cl)cc2)Oc2ccc(NC(=O)Cc3cn(C)c4ccccc34)cc2C1=O`, the “activity change, negative = inhibition” value was “inactive”.
